Experimental data as given in ChEMBL document CHEMBL1131635 (J Med Chem, 1998).

Biological target: T1, Phosphoglycerate kinase (Saccharomyces cerevisiae S288c, UniProt P00560)
T1 sequence (P00560 whole entry): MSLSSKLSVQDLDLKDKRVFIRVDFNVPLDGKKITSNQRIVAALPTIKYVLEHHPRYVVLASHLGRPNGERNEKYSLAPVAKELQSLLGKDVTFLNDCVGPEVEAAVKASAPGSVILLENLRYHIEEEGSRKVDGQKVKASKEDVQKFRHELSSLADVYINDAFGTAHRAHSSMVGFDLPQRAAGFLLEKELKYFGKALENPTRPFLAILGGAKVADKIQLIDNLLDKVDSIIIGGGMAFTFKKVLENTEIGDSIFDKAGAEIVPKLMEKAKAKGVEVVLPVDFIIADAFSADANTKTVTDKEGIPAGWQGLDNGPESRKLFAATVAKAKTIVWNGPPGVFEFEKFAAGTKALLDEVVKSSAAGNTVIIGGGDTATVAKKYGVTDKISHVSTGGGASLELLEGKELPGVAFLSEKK
Test: Dissociation constant of phosphoglycerate kinase (PGK) at pH (3.0-11.0) was determined
How it was run: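 Free bisphosphonic acids in stirred solution were titrated from pH 11 down to pH 3 by controlled addition of 0.1 M HCl using an autotitrator with a combined glass electrode. The titration curves were plotted over pH 3–11, and successive pKa values of the phosphonic acid groups were calculated from the experimental data.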

Row | Structure (SMILES) | Kd
1 | O=C(CCCP(=O)(O)O)CP(=O)(O)O | 19 µM
2 | O=C(CP(=O)(O)O)NCC(F)(F)P(=O)(O)O | 2 µM
3 | O=P(O)(O)CCCCC(F)(F)P(=O)(O)O | 4 µM
4 | O=P(O)(O)CCCCCCP(=O)(O)O | 2130 µM
5 | O=C(CCP(=O)(O)O)CP(=O)(O)O | 2 µM
6 | O=C(CCC(F)(F)P(=O)(O)O)C(F)(F)P(=O)(O)O | 5 µM
7 | O=C(CCP(=O)(O)O)C(F)(F)P(=O)(O)O | 3 µM
8 | O=C(CCCP(=O)(O)O)C(F)(F)P(=O)(O)O | 76 µM
9 | O=P(O)(O)C(F)(F)COCC(F)(F)P(=O)(O)O | 265 µM
10 | O=C(CP(=O)(O)O)NCCP(=O)(O)O | 675 µM
11 | O=P(O)(O)C(F)(F)C(O)(O)C(F)(F)P(=O)(O)O | 72 µM
12 | O=P(O)(O)C(F)(F)CCCCC(F)(F)P(=O)(O)O | 1000 µM
13 | O=C(NCCP(=O)(O)O)C(F)(F)P(=O)(O)O | 6 µM
